Measurements reported in ChEMBL document CHEMBL1135021, “Biotinylated lithocholic acids for affinity chromatography of mammalian DNA polymerases alpha and beta” (Bioorg Med Chem Lett, 2002).

Columns and labels:
[1] = test system: C[C@H](CCC(=O)O)[C@H]1CC[C@H]2[C@@H]3CCC4C[C@@H](OC(=O)CCNC(=O)CCCCCNC(=O)CCCCCNC(=O)CCCCC5SCC6NC(=O)NC65)CC[C@]4(C)[C@H]3CC[C@]12C; assay: Compound was evaluated for relative maximum velocity (Vmax)at a concentration of 10 uM on rat DNA polymerase beta as a function of nucleotide substrate concentration
Outline: (§1)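 Rat DNA pol β (0.05 units) was used. Compound was dissolved in DMSO, sonicated 30 s, and preincubated with enzyme for 10 min at 0 °C in 50 mM Tris–HCl (pH 7.5), 1 mM dithiothreitol, 50% glycerol and 0.1 mM EDTA. It was then added to the standard reaction. Template-primer poly(dA)/oligo(dT)12–18 (2/1) or dTTP substrate was varied. Km and Vmax came from double reciprocal plots.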

[2] = test system: C[C@H](CCC(=O)O)[C@H]1CC[C@H]2[C@@H]3CCC4C[C@@H](OC(=O)CCNC(=O)CCCCCNC(=O)CCCCCNC(=O)CCCCC5SCC6NC(=O)NC65)CC[C@]4(C)[C@H]3CC[C@]12C; assay: Michaelis constant at a concentration of 0 uM on rat DNA polymerase beta as a function of nucleotide substrate concentration; outline: as §1
[3] = test system: C[C@H](CCC(=O)O)[C@H]1CC[C@H]2[C@@H]3CCC4C[C@@H](OC(=O)CCNC(=O)CCCCCNC(=O)CCCCCNC(=O)CCCCC5SCC6NC(=O)NC65)CC[C@]4(C)[C@H]3CC[C@]12C; assay: Michaelis constant at a concentration of 0 uM on rat DNA polymerase beta as a function of template primer dose
Outline: (§2)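 Kinetic runs used calf thymus pol α or rat pol β (0.05 units each) preincubated with compound at 0 °C for 10 min in Tris–HCl pH 7.5/DTT/glycerol/EDTA buffer. Either poly(dA)/oligo(dT)12–18 (2/1) template-primer or dTTP substrate was varied. Km and Vmax came from double reciprocal plots, Ki from Dixon plots.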

[4] = test system: C[C@H](CCC(=O)O)[C@H]1CC[C@H]2[C@@H]3CCC4C[C@@H](OC(=O)CCNC(=O)CCCCCNC(=O)CCCCCNC(=O)CCCCC5SCC6NC(=O)NC65)CC[C@]4(C)[C@H]3CC[C@]12C; assay: Michaelis constant at a concentration of 10 uM on rat DNA polymerase beta as a function of nucleotide substrate concentration; outline: as §2
[5] = test system: C[C@H](CCC(=O)O)[C@H]1CC[C@H]2[C@@H]3CCC4C[C@@H](OC(=O)CCNC(=O)CCCCCNC(=O)CCCCCNC(=O)CCCCC5SCC6NC(=O)NC65)CC[C@]4(C)[C@H]3CC[C@]12C; assay: Michaelis constant at a concentration of 10 uM on rat DNA polymerase beta as a function of template primer dose; outline: as §2
[6] = test system: C[C@H](CCC(=O)O)[C@H]1CC[C@H]2[C@@H]3CCC4C[C@@H](OC(=O)CCNC(=O)CCCCCNC(=O)CCCCCNC(=O)CCCCC5SCC6NC(=O)NC65)CC[C@]4(C)[C@H]3CC[C@]12C; assay: Michaelis constant at a concentration of 20 uM on rat DNA polymerase beta as a function of template primer dose; outline: as §2
[7] = test system: C[C@H](CCC(=O)O)[C@H]1CC[C@H]2[C@@H]3CCC4C[C@@H](OC(=O)CCNC(=O)CCCCCNC(=O)CCCCCNC(=O)CCCCC5SCC6NC(=O)NC65)CC[C@]4(C)[C@H]3CC[C@]12C; assay: Michaelis constant at a concentration of 20 uMon rat DNA polymerase beta as a function of nucleotide substrate concentration; settings: 20 uM; outline: as §2
[8] = test system: C[C@H](CCC(=O)O)[C@H]1CC[C@H]2[C@@H]3CCC4C[C@@H](OC(=O)CCNC(=O)CCCCCNC(=O)CCCCCNC(=O)CCCCC5SCC6NC(=O)NC65)CC[C@]4(C)[C@H]3CC[C@]12C; assay: Compound was evaluated for relative maximum velocity (Vmax) at a concentration of 10 uM on rat DNA polymerase beta as a function of template primer dose; outline: as §1
[9] = test system: C[C@H](CCC(=O)O)[C@H]1CC[C@H]2[C@@H]3CCC4C[C@@H](O)CC[C@]4(C)[C@H]3CC[C@]12C; settings: 0 uM
[10] = test system: C[C@H](CCC(=O)O)[C@H]1CC[C@H]2[C@@H]3CCC4C[C@@H](O)CC[C@]4(C)[C@H]3CC[C@]12C; settings: 10 uM
[11] = test system: C[C@H](CCC(=O)O)[C@H]1CC[C@H]2[C@@H]3CCC4C[C@@H](O)CC[C@]4(C)[C@H]3CC[C@]12C; settings: 10 uM; remark: listed apart in the source
[12] = test system: C[C@H](CCC(=O)O)[C@H]1CC[C@H]2[C@@H]3CCC4C[C@@H](O)CC[C@]4(C)[C@H]3CC[C@]12C; settings: 5 uM
[13] = test system: C[C@H](CCC(=O)O)[C@H]1CC[C@H]2[C@@H]3CCC4C[C@@H](O)CC[C@]4(C)[C@H]3CC[C@]12C; settings: 5 uM; remark: listed apart in the source
[14] = test system: C[C@H](CCC(=O)O)[C@H]1CC[C@H]2[C@@H]3CCC4C[C@@H](O)CC[C@]4(C)[C@H]3CC[C@]12C; settings: 5 uM; remark: listed apart in the source
[15] = test system: C[C@H](CCC(=O)O)[C@H]1CC[C@H]2[C@@H]3CCC4C[C@@H](O)CC[C@]4(C)[C@H]3CC[C@]12C; settings: 5 uM; remark: listed apart in the source
[16] = test system: Nucleic Acid; assay: Compound was evaluated for relative maximum velocity (Vmax) at a concentration of 0 uM on calf DNA polymerase alpha as a function of nucleotide substrate concentration; assay type: nucleic-acid assay; settings: Bos taurus; outline: as §2
[17] = test system: Nucleic Acid; assay: Compound was evaluated for relative maximum velocity (Vmax) at a concentration of 10 uM on calf DNA polymerase alpha as a function of nucleotide substrate concentration; assay type: nucleic-acid assay; settings: Bos taurus; outline: as §2
[18] = test system: Nucleic Acid; assay: Compound was evaluated for relative maximum velocity (Vmax) at a concentration of 10 uM on calf DNA polymerase alpha as a function of template primer dose; assay type: nucleic-acid assay; settings: Bos taurus; outline: as §2
[19] = test system: Nucleic Acid; assay: Compound was evaluated for relative maximum velocity (Vmax) at a concentration of 5 uM on calf DNA polymerase alpha as a function of nucleotide substrate concentration; assay type: nucleic-acid assay; settings: Bos taurus; outline: as §2
[20] = test system: Nucleic Acid; assay: Compound was evaluated for relative maximum velocity (Vmax) at a concentration of 5 uM on calf DNA polymerase alpha as a function of template primer dose; assay type: nucleic-acid assay; settings: Bos taurus; outline: as §2
[21] = test system: Nucleic Acid; assay: Compound was evaluated for Michaelis constant at a concentration of 0 uM on calf DNA polymerase alpha as a function of DNA template primer dose; assay type: nucleic-acid assay; settings: Bos taurus; outline: as §2
[22] = test system: Nucleic Acid; assay: Michaelis constant at a concentration of 5 uM on calf DNA polymerase alpha as a function of nucleotide substrate concentration; assay type: nucleic-acid assay; settings: Bos taurus; outline: as §2
[23] = test system: Nucleic Acid; assay: Compound was evaluated for relative maximum velocity (Vmax) at a concentration of 0 uM on calf DNA polymerase alpha as a function of DNA template primer dose; assay type: nucleic-acid assay; settings: Bos taurus; outline: as §2
[24] = test system: Nucleic Acid; settings: Bos taurus; 25 uM
[25] = test system: Nucleic Acid; settings: Bos taurus; 25 uM; remark: listed apart in the source
[26] = test system: Nucleic Acid; settings: Bos taurus; 50 uM
[27] = test system: Nucleic Acid; settings: Bos taurus; 50 uM; remark: listed apart in the source
[28] = test system: Nucleic Acid; settings: Bos taurus; 25 uM; remark: listed apart in the source
[29] = test system: Nucleic Acid; settings: Bos taurus; 25 uM; remark: listed apart in the source

Q: Which Vmax [1] does the source give for “DNA polymerase beta (Rattus norvegicus) (from UniProt P06766)” here?
A: 62.5 pMl hr-1

Q: And the Km [2]?
A: 3.05 µM

Q: What about the Km [3] of the same molecule?
A: 6.47 µM

Q: What about the Km [4] of the same molecule?
A: 6.67 µM

Q: And the Km [5]?
A: 9.98 µM

Q: And the Km [6]?
A: 21.7 µM

Q: What about the Km [7] of the same molecule?
A: 9.49 µM

Q: What about the Vmax [8] of the same molecule?
A: 111 pMl hr-1

Q: What about the Km [9] of the same molecule?
A: 3.05 µM

Q: And the Km [10]?
A: 7.86 µM

Q: And the Km [11]?
A: 18.3 µM

Q: What about the Km [12] of the same molecule?
A: 6.28 µM

Q: And the Vmax [13]?
A: 111 pMl hr-1

Q: What about the Km [14] of the same molecule?
A: 9.41 µM

Q: And the Vmax [15]?
A: 62.5 pMl hr-1

Q: C[C@H](CCC(=O)O)[C@H]1CC[C@H]2[C@@H]3CCC4C[C@@H](OC(=O)CCNC(=O)CCCCCNC(=O)CCCCCNC(=O)CCCCC5SCC6NC(=O)NC65)CC[C@]4(C)[C@H]3CC[C@]12C (stereo partly specified) was tested. Which Vmax [16] did it give?
A: 29.2 pM/h

Q: What about the Vmax [17] of the same molecule?
A: 17.8 pM/h

Q: What about the Vmax [18] of the same molecule?
A: 21.3 pM/h

Q: What about the Vmax [19] of the same molecule?
A: 24.3 pM/h

Q: What about the Vmax [20] of the same molecule?
A: 33.5 pM/h

Q: What about the Km [21] of the same molecule?
A: 13 µM

Q: What about the Km [22] of the same molecule?
A: 1.65 µM

Q: And the Vmax [23]?
A: 55.6 pM/h

Q: How did the Vmax [16] turn out when C[C@H](CCC(=O)O)[C@H]1CC[C@H]2[C@@H]3CCC4C[C@@H](O)CC[C@]4(C)[C@H]3CC[C@]12C (stereo partly specified) was run?
A: 29.2 pM/h

Q: What about the Vmax [23] of the same molecule?
A: 55.6 pM/h

Q: What about the Vmax [24] of the same molecule?
A: 31.3 pM/h

Q: And the Vmax [25]?
A: 24.9 pM/h

Q: And the Vmax [26]?
A: 17.7 pM/h

Q: And the Vmax [27]?
A: 14.8 pM/h

Q: What about the Km [28] of the same molecule?
A: 13 µM

Q: And the Km [29]?
A: 1.65 µM
